High-throughput results as filed in PubChem BioAssay.
Most compounds without a hit are left out; they make up all but 3.1% or so of the library.
LEDGF integ inh – blockers of LEDGF/p75-dependent integrase strand transfer – biochemical, TR-FRET, high throughput, primary screen; HIV-1 integrase (with human LEDGF/p75); TR-FRET IN-LEDGF/p75 DNA integration, Eu/Cy5; inhibition, % at 3.7 µM; 0.64% of 370,000 active; AID 743269, 2014;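 active = inhibition above the screen-wide mean plus 3 SD, cut at about 13% in these data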;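 note: signal is the Cy5 over europium emission ratio at 671 and 618 nm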
ATG4B inhibitor – ATG4B protease inhibitors, primary screen, biochemical, fluorescence, uHTS | ATG4B cleavage of LC3-PLA2, NBD-HPC fluorescence, 1 h | inhibition, % at 8.33 µM | 0.51% of 340,000 active; in the data active = inhibition above about 40%
UHRF1 MBD2 ctr – UHRF1 methylated DNA binding inhibitors, primary screen, counter-screen for MBD2 inhibitor project, biochemical, TR-FRET, human UHRF1, single concentration; 0.75% of 370,000 active; E3 ubiquitin-protein ligase UHRF1 (Homo sapiens), Q96T88; UHRF1 binding to methylated oligo; inhibition, % at 4.4 µM; AID 687016, 2013; in the data active = inhibition above about 21%;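 note: UHRF1 SRA domain binding a hemimethylated CpG hairpin DNA probe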
MBD2 DNA inh – inhibitors of MBD2 binding to methylated DNA, primary screen, biochemical, TR-FRET, DNA-binding domain, human | Methyl-CpG-binding domain protein 2 (Homo sapiens), Q9UBB5 | MBD2 binding to methylated oligonucleotide | inhibition, % at 4.4 µM | 0.31% of 370,000 active | AID 686964, 2013; in the data active = inhibition above about 13%
Target sequence (Q9UBB5 whole entry, looked up, the tested form may be a part): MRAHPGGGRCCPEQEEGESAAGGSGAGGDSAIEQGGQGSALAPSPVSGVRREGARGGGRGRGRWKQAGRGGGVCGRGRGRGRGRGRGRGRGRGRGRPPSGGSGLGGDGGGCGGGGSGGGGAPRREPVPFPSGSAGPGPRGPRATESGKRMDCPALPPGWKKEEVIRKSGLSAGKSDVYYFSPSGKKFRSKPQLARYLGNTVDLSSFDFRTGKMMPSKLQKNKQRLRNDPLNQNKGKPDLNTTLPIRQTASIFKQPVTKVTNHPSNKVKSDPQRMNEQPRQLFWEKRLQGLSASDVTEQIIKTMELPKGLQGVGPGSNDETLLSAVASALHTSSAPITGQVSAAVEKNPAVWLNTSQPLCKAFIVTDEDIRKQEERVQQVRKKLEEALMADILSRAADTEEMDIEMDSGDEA
CSN deneddyl inh – inhibitors of CSN-mediated cullin deneddylation, primary screen, biochemical, fluorescence polarization, uHTS; COP9 signalosome complex subunit 5 (Homo sapiens), Q92905; 0.38% of 360,000 active; Purified CSN, SCF-Nedd8-OG deneddylation; inhibition, % at 12.5 µM;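 active = pattern-corrected inhibition above about 35%, with an unprinted fluorescence ratio check between 0.5 and 1.5, limit read from the data, passing the limit was not always enough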
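Assay system: HEK293T-derived human Csn5 enzyme; quantity: 0.24 nM enzyme; medium: Tris/NaCl/DTT buffer, pH 7.5; also added: substrate SCFSkp2-Nedd8OG, 10 nM; doses: 12.5 µM compound; schedule: 90 min reaction at room temperature; signal: FP; read-out: % inhibition of substrate cleavage by Csn5; benchmarks: substrate-only high control, full reaction low control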
rCAG binder – binders of r(CAG) RNA repeats, primary screen, biochemical, fluorescence | r(CAG) RNA repeat, TO-PRO-1 dye displacement fluorescence | inhibition, % at 3 µM | 1.3% of 370,000 active | AID 651821, 2012;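 active = inhibition above the plate cutoff, the mean of all test compounds on that plate plus 3 SD, cut at about 35% in these data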;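 note: higher means more dye released from RNA so lower well fluorescence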
rCAG bind conf – small molecules binding CAG repeat RNA – biochemical, fluorescence, confirmation; inhibition, % at 3 µM; shares compounds with rCAG binder; r(CAG) RNA repeat, TO-PRO-1 dye displacement fluorescence; 70% of 4,300 active;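 active = inhibition above a per-plate cutoff, the mean inhibition of sample wells plus 3 SD, cut at about 35% in these data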;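 note: loss of TO-PRO-1 fluorescence as compound displaces dye from 1x1 AA loop RNA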
dCAG dye counter – displacement of TO-PRO-1 from CAG DNA duplex, counter-screen for rCAG RNA repeat binder project, biochemical, fluorescence, TO-PRO-1 dye, d(CAG) DNA oligo; d(CAG) DNA oligo TO-PRO-1 dye displacement; shares compounds with rCAG binder; 94% of 4,300 active; AID 652068, 2013; inhibition, % at 3 µM;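 active = inhibition above its plate's cutoff, the mean test-well inhibition plus 3 SD, cut at about 4.8% in these data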;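 note: hits displace the dye from DNA and so lower well fluorescence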
Numbers stand for hits; 0 = inactive; - = no result shown; ! = a repeat was not active.

SMILES	LEDGF integ inh	ATG4B inhibitor	UHRF1 MBD2 ctr	MBD2 DNA inh	CSN deneddyl inh	rCAG binder	rCAG bind conf	dCAG dye counter
O=C(c1cc(C2CC2)on1)N(C1CCCCC1)C1CCOCC1	0	-	0	0	-	0	-	-
Cc1ccc(S(=O)(=O)N2OC(c3ccccc3)C[C@H]2CC=C(c2ccccc2)c2ccccc2)cc1 (stereo partly specified)	0	-	0	0	-	-	-	-
CCCCC(NC(=O)Cc1c(C)c2cc3c(C)c(C)oc3c(C)c2oc1=O)C(=O)O (stereo unspecified)	0	0	0	0	0	38	41	9.7
CC(=O)CC[C@H]1CC[C@]2(CCCN(C(=O)c3ccc4ccccc4n3)C2)O1	0	-	0	0	-	0	-	-
Cc1cc(-c2n[nH]c(=S)n2N=Cc2cccc(OCc3ccccc3)c2)n[nH]1	0	-	0	0	-	0	-	-
Fc1ccccc1-c1n[nH]c(=S)n1N=Cc1ccc(OCc2ccccc2)cc1	0	-	0	0	-	70	58	20
N#Cc1c(SCC(=O)Nc2ccc(C(F)(F)F)cc2)sc2c(O)cc(=O)[nH]c12	0	0	0	0	0	53	0	11
O=C1/C(=C/c2cccs2)SC(=S)N1NS(=O)(=O)c1ccccc1	0	0	0	0	0	54	0	6.8
Fc1ccc(NC2CCC23CCC(c2ccccc2)CC3)cc1C(F)(F)F (stereo unspecified)	0	-	0	0	-	-	-	-
CCCCCCCCN1C(=O)[C@@H](CC(=O)NCc2cccs2)C[C@@]2(C(=O)OC)C1=C[C@H](C(C)C)O[C@@H]2C1CC1	0	-	0	0	-	0	-	-
O=S(=O)(N/N=C\c1cn(-c2ccccc2)nc1-c1ccccc1)c1ccccc1	0	0	0	0	0	35	44	13
COc1ccc(NS(=O)(=O)c2ccc(O)c(C(=O)OCC(=O)NC(C)C3CC4CCC3C4)c2)cc1 (stereo unspecified)	0	0	0	0	0	0	-	-
CC1=NN(c2ccc(Br)cc2)C(=O)/C1=C/c1ccc(-c2ccccc2C(=O)O)o1	0	0	0	0	0	0	-	-
CC1CN(c2nc3ccccn3c(=O)c2/C=C(\C#N)S(=O)(=O)c2ccccc2)CC(C)O1 (stereo unspecified)	0	0	0	0	0	0	-	-
CCOc1ccc(/C=C2\SC(=S)N(NS(=O)(=O)c3ccc(C)cc3)C2=O)cc1OC	0	0	0	0	0	83	76	41
CC(C)CCN1C(=O)c2ccc(C(=O)Nc3ccc(O)cc3C(=O)O)cc2C1=O	0	0	0	0	0	98	84	51
COCCCn1c(C(=O)N2CCOCC2)cc2c(=O)n3cccc(C)c3nc21	0	0	0	0	0	0	-	-
CCC[C@H]1[C@@H](N(C)Cc2ccccc2)CC[C@@]23CCCN2C(=O)CCC[C@@H]13	0	-	0	0	-	-	-	-
C/C(=N\Nc1c(Cl)c(Cl)nc(C(=O)O)c1Cl)c1ccc(O)cc1	0	0	0	0	0	40	0	4.5
N=c1c(S(=O)(=O)c2ccccc2)cc2c(=O)n3ccccc3nc2n1Cc1ccco1	0	0	0	0	0	0	-	-
Fc1ccc(-c2nc3ccc(Cl)cn3c2Cc2ccccc2C(F)(F)F)cc1	0	-	0	0	0	38	0	0
CCCCCc1ccc(NC(=O)OCCCN2CCC3(CCC(c4ccccc4)CC3)C2=O)cc1 (stereo unspecified)	0	-	0	0	-	0	-	-
Cc1ccc(Cc2c(-c3cccc(Br)c3)nc3ccc(Br)cn23)cc1	0	-	0	0	0	38	0	9.7
CCOc1ccc(NC(=O)/C(C#N)=C/c2cn(CC(=O)O)c3ccccc23)cc1	0	0	0	0	0	55.7	49.7	14.9
O=C(COC(=O)c1ccc(Sc2ncn[nH]2)c([N+](=O)[O-])c1)Nc1ccc(Cl)c(Cl)c1	0	-	0	0	-	64	46	14
SMILES	LEDGF integ inh	ATG4B inhibitor	UHRF1 MBD2 ctr	MBD2 DNA inh	CSN deneddyl inh	rCAG binder	rCAG bind conf	dCAG dye counter
COC(=O)[C@@]12CCCCC=C1N(CCc1ccc(Cl)cc1)C(=O)[C@H]2CC(=O)NCc1cccc(C(F)(F)F)c1	0	-	0	0	-	0	-	-
O=C(O)CC1(CC(=O)Nc2cc(C(F)(F)F)cc(C(F)(F)F)c2)CCCCC1	0	0	0	0	0	42	0	4.8
O=C(Nc1ccc(F)cc1)OCCN1C(=O)CCC12CCC(c1ccccc1)CC2 (stereo unspecified)	0	-	0	0	-	0	-	-
CCC(=O)N1CCc2cc(Br)c(S(=O)(=O)N3CCCC(C(=O)NC(C)(C)C)C3)cc21 (stereo unspecified)	0	-	0	0	-	0	-	-
O=C(Nc1nc(-c2ccco2)c(-c2ccco2)s1)c1cnccn1	47.5	0	40.5	0	-	44.2	0	13.3
C[C@H](CCC(=O)O)[C@H]1CC[C@H]2[C@@H]3CC[C@@H]4C[C@H](O)CC[C@]4(C)[C@H]3C[C@H](O)[C@]12C	0	0	0	0	0	37!	40	6.7
CCN(CC)S(=O)(=O)c1cc(C(=O)Nc2ccccc2C(=O)O)ccc1OC	0	0	0	0	0	37.3	0	6.6
CCCCC(=O)Nc1ccccc1N1CCOCC1	0	0	0	0	0	0	-	-
COC(=O)[C@]12C[C@H](CC(=O)NCc3ccccc3)C(=O)N(CCC3=CCCCC3)C1=C[C@H](C1CCCC1)O[C@@H]2C	0	-	0	0	-	0	-	-
O=C(CSc1nnc(-c2cccnc2)n1C1CCCCC1)N1CCCC1	0	-	0	0	-	0	-	-
CCn1c2ccccc2c2cc(NC(=O)COC(=O)c3cc(F)cc(F)c3)ccc21	0	-	0	0	-	0	-	-
CCOC(=O)C1=C(C)Nc2ccccc2N/C1=N\S(=O)(=O)c1ccc(Cl)cc1	0	0	0	0	0	35	0	4.9
